The record followed here is ChEMBL document CHEMBL1121524, “Studies of hypolipidemic agents. 1. Synthesis and hypolipidemic activities of alkoxycinnamic acid derivatives” (1980).

The species named for assay [1] is Rattus norvegicus. Briefly: Hypolipidemic activity expressed as percentage decrease in triglyceride in rat, at dosage of 50 mg for 7 days. It is filed as functional. The method in brief: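 Male Sprague-Dawley rats, 4 weeks old, kept on CE-2 chow for at least 1 week, then grouped (generally five per group). Compound was mixed into CE-2 powder and fed ad libitum for the stated period; controls received plain CE-2 powder. Diet level is given as mg/100 g (mg%), about equal to mg/kg/day. Total serum triglyceride was measured by the Ryan and Rasho method and reported as percent depression versus control group mean. Significance was p < 0.05.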

The species entered for assay [2] is Rattus norvegicus. In words: Tested for the hypolipidemic activity, expressed as percent decrease in serum cholesterol in rat, at dosage of 50 mg for 7 days. It is filed as functional. In short, it runs like this:
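Male Sprague-Dawley rats, 4 weeks old, kept on CE-2 chow for at least 1 week, then grouped (generally five per group). Compound was mixed into CE-2 powder and fed ad libitum for the stated period; controls received plain CE-2 powder. Diet level is given as mg/100 g (mg%), about equal to mg/kg/day. Total serum cholesterol was measured by the Zak et al. method and reported as percent depression versus control group mean. Significance was p < 0.05.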

For `CCCCCCCCCCCCCCOc1ccc(/C=C(\C)C(=O)OCC(COC(=O)c2cccnc2)OC(=O)c2cccnc2)cc1` (stereo not given), the values for the Decrease in the assay listed under Rattus norvegicus [1] and in the assay listed under Rattus norvegicus [2] were 17% and 7%, respectively.
In the same order, the values of `CCCCCCCCCCCCCCOc1cccc(/C=C(\C)C(=O)O)c1` are -11% and -1%.
As to `CCCCCCCCOc1ccc(/C=C/C(=O)OCCOC(=O)/C=C/c2ccc(OCCCCCCCC)cc2)cc1`, the Decrease in the assay listed under Rattus norvegicus [1] is listed as 9%; in the assay listed under Rattus norvegicus [2], 4%.
For the molecule `CCCCCCCCCCCCOc1ccc(/C=C(\C)C(=O)OCc2cccnc2)cc1`, the Decrease in the assay listed under Rattus norvegicus [1] is reported as 60%; in the assay listed under Rattus norvegicus [2] it was 24%.
In the same order, the values of `CCCCCCCCCCCCCCOc1ccc(/C=C(\C)C(=O)OCC2COC(C)(C)O2)cc1` (stereo not given) are 2% and 9%.
Take `CCCCCCCCCCCCOc1ccc(/C=C/C(=O)OCC(O)CO)cc1` (stereo not given): the Decrease in the assay listed under Rattus norvegicus [1] was determined as 38%; in the assay listed under Rattus norvegicus [2], 17%.
In the same order, the values of `CCCCCCCCCCCCOc1ccc(/C=C/C(=O)O)cc1` are 52% and 15%.
In the same order, the values of `CCCCCCCCCCOc1ccc(/C=C(\C)C(=O)OCC(O)CO)cc1` (stereo not given) are 52% and 10%.
As for `CCCCCCCCCCCCCCOc1ccc(/C=C(\C)C(=O)OC)cc1`, the Decrease in the assay listed under Rattus norvegicus [1] stood at 44%; in the assay listed under Rattus norvegicus [2], 10%.
In the same order, the values of `CCCCCCCCCCOc1ccc(/C=C/C(=O)O)cc1` are 18% and 9%.
In the same order, the values of `C=C(C)C(=O)OCCOC(=O)/C=C/c1ccc(OCCCC)cc1` are 17% and 9%.
For the molecule `CCCCCCCCCCCCCCCCCCOc1ccc(/C=C(\C)C(=O)OCCCCl)cc1`, the Decrease in the assay listed under Rattus norvegicus [1] is reported as 11%; in the assay filed under Rattus norvegicus [2] it was 0%.
`CCCCCCCCCCCCCCCCOC(=O)/C=C/c1ccc(OCCCCCCCCCCCCCCCC)cc1`: the figures for the Decrease in the assay listed under Rattus norvegicus [1] and in the assay filed under Rattus norvegicus [2] were 27% and 11%, respectively.
Consider `CCCCCCCCCCOc1ccc(/C=C/C(=O)OCC(O)CO)cc1` (stereo not given), for which the Decrease in the assay filed under Rattus norvegicus [1] is on record as 14%; in the assay listed under Rattus norvegicus [2] it was -3%.
Regarding `CCCCCCCCOc1ccc(/C=C(\C)C(=O)OCC(O)CO)cc1` (stereo not given), the Decrease was found to be 21% in the assay listed under Rattus norvegicus [1] and 8% in the assay listed under Rattus norvegicus [2].
Take `CCCCCCCCCCCCCCCCOc1ccc(/C=C/C(=O)OCC(COC(=O)CCC)OC(=O)CCC)cc1` (stereo not given): the Decrease came to 36% in the assay listed under Rattus norvegicus [1] and 8% in the assay filed under Rattus norvegicus [2].
In the same order, the values of `CCCCCCCCOc1ccc(/C=C(\C)C(=O)OCc2ccccc2)cc1` are 18% and 5%.
In the case of `CCCCCCCCCCCCCCCCCCOc1ccc(/C=C(\C)C(=O)OCC(O)CO)cc1` (stereo not given), the Decrease in the assay filed under Rattus norvegicus [1] is reported as 3%; in the assay listed under Rattus norvegicus [2], -1%.
In the same order, the values of `CCCCCCCCCCCCOc1ccc(/C=C(\C)C(=O)OCC(COC(=O)c2ccccc2)OC(=O)c2ccccc2)cc1` (stereo not given) are 47% and 3%.
In the same order, the values of `CCCCCCCCCCCCCCOc1ccc(/C=C(\C)C(=O)OCC(COC(C)=O)OC(C)=O)cc1` (stereo not given) are 41% and 4%.
In the same order, the values of `CCCCCCCCCCCCCCOc1ccccc1/C=C(\C)C(=O)O` are 7% and -9%.
For the molecule `CCCCCCCCCCCCCCCCCCOc1ccc(/C=C(\C)C(=O)O)cc1`, the results for the Decrease in the assay filed under Rattus norvegicus [1] and in the assay filed under Rattus norvegicus [2] were -54% and -12%, respectively.
In the same order, the values of `CCCCCCCCCCCCCCCCOc1ccc(/C=C(\C)C(=O)OCC(COC(=O)/C(C)=C/c2ccc(OCCCCCCCCCCCCCCCC)cc2)OC(=O)/C(C)=C/c2ccc(OCCCCCCCCCCCCCCCC)cc2)cc1` (stereo not given) are 9% and 0%.
For the molecule `C=C(C)C(=O)OCCOC(=O)/C(C)=C/c1ccc(OCCCCCCCCCCCC)cc1`, the Decrease is 43% in the assay listed under Rattus norvegicus [1] and 17% in the assay filed under Rattus norvegicus [2].
In the same order, the values of `CCCCCCCCCCCCCCOc1ccc(/C=C(\C)C(=O)OCCN(C)C)cc1.Cl` are 35% and 8%.
